Data taken from ChEMBL document CHEMBL3272149, “Synthesis and antibacterial activity of some derivatives of tolypomycinone. Relationship between structure and activity in ansamycins” (J Med Chem, 1977).
Converted amounts (≈) assume the structure as drawn. The source made the active and inactive calls. No cut-off for these calls is given here.

Assays:
Klebsiella pneumoniae = assay: Antibacterial activity against Klebsiella pneumoniae Ottaviani assessed as inhibition of visible growth after 24 hrs by serial dilution method; format: functional
Staphylococcus aureus [1] = assay: Antibacterial activity against Staphylococcus aureus 209 P(FDA) assessed as inhibition of visible growth after 24 hrs by serial dilution method; format: functional
Escherichia coli = assay: Antibacterial activity against Escherichia coli MC/35 assessed as inhibition of visible growth after 24 hrs by serial dilution method; format: functional; conditions: MC/35, 24 h
[2] = system: Salmonella enterica subsp. enterica serovar Paratyphi B; assay: Antibacterial activity against Salmonella paratyphi B 0248 K assessed as inhibition of visible growth after 24 hrs by serial dilution method; format: functional
In short: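 Broth tube serial dilution in Brain Heart Infusion medium; inoculum 10^6 cells/mL; incubation 24 h at 35 °C; MIC taken as the lowest antibiotic concentration that prevented visible growth.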

Staphylococcus aureus [3] = assay: Antibacterial activity against Staphylococcus aureus 209 P(FDA) assessed as inhibition of visible growth in simulated intestinal juice at pH 8.3 after 1 to 4 hrs by serial dilution method; format: functional, organism-based
In short: (§1)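 Compound dissolved in simulated gastric juice (pH 1.3) or simulated intestinal juice (pH 8.3). Samples were withdrawn at 1, 2 and 4 h and assayed for residual inhibitory activity against Staphylococcus.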

[4] = Stability in simulated gastric juice at pH 1.3; format: ADME; conditions: simulated gi fluid; in short: as §1
Staphylococcus aureus [5] = assay: Antibacterial activity against Staphylococcus aureus 209 P(FDA) assessed as inhibition of visible growth in simulated gastric juice at pH 1.3 after 1 to 4 hrs by serial dilution method; format: functional, organism-based; in short: as §1
[6] = Stability in simulated intestinal juice at pH 8.3; format: ADME; conditions: simulated gi fluid; in short: as §1

Question: With `CO[C@H]1/C=C/O[C@@]2(C)Oc3c(C)c(O)c4c(c3C2=O)C(=O)C(NCc2ccccn2)=C(NC(=O)/C(C)=C\C(=O)[C@@H]2C[C@@H]2[C@H](O)[C@@H](C)[C@@H](O)[C@@H](C)[C@H](OC(C)=O)[C@@H]1C)C4=O` as the compound, how does the MIC (Klebsiella pneumoniae) read?
Answer: Its MIC is 12 µg/mL (≈ 14.7 µM).

Question: What about the MIC (Staphylococcus aureus [1]) of the same compound?
Answer: The MIC was under 0.005 µg/mL.

Question: And the MIC (Escherichia coli)?
Answer: Its MIC is 6 µg/mL (≈ 7.35 µM).

Question: And the MIC [2]?
Answer: The MIC was 25 µg/mL (≈ 30.6 µM).

Question: With `CO[C@H]1/C=C/O[C@@]2(C)Oc3c(C)c(O)c4c(O)c(cc(O)c4c3C2=O)NC(=O)/C(C)=C\C=C\[C@H](C)[C@H](O)[C@@H](C)[C@@H](O)[C@@H](C)[C@H](OC(C)=O)[C@@H]1C` [RIFAMYCIN] as the compound, how does the MIC (Klebsiella pneumoniae) read?
Answer: The MIC was 100 µg/mL (≈ 143 µM).

Question: What about the MIC (Staphylococcus aureus [1]) of the same compound?
Answer: The MIC was under 0.005 µg/mL.

Question: What about the MIC (Escherichia coli) of the same compound?
Answer: The MIC was 100 µg/mL (≈ 143 µM).

Question: What about the MIC [2] of the same compound?
Answer: Its MIC is 100 µg/mL (≈ 143 µM).

Question: For `CO[C@H]1/C=C/O[C@@]2(C)Oc3c(C)c(O)c4c(c3C2=O)C(=O)C(NCCN2CCOCC2)=C(NC(=O)/C(C)=C\C(=O)[C@@H]2C[C@@H]2[C@H](O)[C@@H](C)[C@@H](O)[C@@H](C)[C@H](OC(C)=O)[C@@H]1C)C4=O`, which inhibition (Staphylococcus aureus [3]) is on record?
Answer: Its inhibition is “Active”.

Question: What about the Stability [4] of the same compound?
Answer: Its Stability is “Stable”.

Question: And the MIC (Klebsiella pneumoniae)?
Answer: The MIC was 50 µg/mL (≈ 59.7 µM).

Question: What about the inhibition (Staphylococcus aureus [5]) of the same compound?
Answer: The inhibition was “Active”.

Question: What about the Stability [6] of the same compound?
Answer: Its Stability is “Stable”.

Question: And the MIC (Staphylococcus aureus [1])?
Answer: The MIC was under 0.005 µg/mL.

Question: What about the MIC (Escherichia coli) of the same compound?
Answer: The MIC was 12 µg/mL (≈ 14.3 µM).

Question: What about the MIC [2] of the same compound?
Answer: Its MIC is 12 µg/mL (≈ 14.3 µM).

Question: Which MIC (Klebsiella pneumoniae) does the source give for `CO[C@H]1/C=C/O[C@@]2(C)Oc3c(C)c(O)c4c(c3C2=O)C(=O)C(NCCCO)=C(NC(=O)/C(C)=C\C(=O)[C@@H]2C[C@@H]2[C@H](O)[C@@H](C)[C@@H](O)[C@@H](C)[C@H](OC(C)=O)[C@@H]1C)C4=O` here?
Answer: The MIC was 25 µg/mL (≈ 31.9 µM).

Question: And the MIC (Staphylococcus aureus [1])?
Answer: The MIC was 0.025 µg/mL (≈ 0.0319 µM).

Question: And the MIC (Escherichia coli)?
Answer: The MIC was 12 µg/mL (≈ 15.3 µM).

Question: And the MIC [2]?
Answer: The MIC was 12 µg/mL (≈ 15.3 µM).

Question: Which results are given for `COc1cc(CNC2=C3NC(=O)/C(C)=C\C(=O)[C@@H]4C[C@@H]4[C@H](O)[C@@H](C)[C@@H](O)[C@@H](C)[C@H](OC(C)=O)[C@H](C)[C@@H](OC)/C=C/O[C@@]4(C)Oc5c(C)c(O)c(c(c5C4=O)C2=O)C3=O)ccc1O`?
Answer: MIC (Klebsiella pneumoniae): 100 µg/mL (≈ 116 µM); MIC (Staphylococcus aureus [1]): < 0.005 µg/mL; MIC (Escherichia coli): 100 µg/mL (≈ 116 µM); MIC [2]: 100 µg/mL (≈ 116 µM)
